Source: PubChem (several laboratories)
Rows were chosen to be rich in hits. Some 3.4% of all compounds tested hit in one or more screens of this group.
MEKK2wt PB1 HTS: modulators of MEK5 binding to wildtype MEKK2, primary screen, biochemical, multiplex bead flow cytometry, Alexa488-MEK5. Mitogen-activated protein kinase kinase kinase 2 (Homo sapiens), Q9Y2U5. Alexa488-MEK5 binding to MEKK2 WT; actives lie on both sides. binding response (% of control), % at 10 µM. hit rate 1.1% among 290,000. AID 1531, 2009; in the data active means binding response below about 67% or above about 130%
VIM-2 inhibitor: VIM-2 metallo-beta-lactamase inhibitors, primary screen, biochemical, epi-absorbance readout, Pseudomonas aeruginosa enzyme; purified VIM-2, nitrocefin hydrolysis, epi-absorbance fluorescence; inhibition, % at 5.6 µM; hit rate 0.89% among 290,000; AID 1527, 2009;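 active means inhibition above the mean of all tested compounds plus 3 SD, cutoff set per screening run, cut at about 7.5% in these data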;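 further: red hydrolysis product quenches plate fluorescence so inhibitors raise well fluorescence; 0% = enzyme with DMSO and 100% = DMSO without enzyme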
IMP-1 inhibitor: IMP-1 metallo-beta-lactamase inhibitors, primary screen, biochemical, epi-absorbance readout, Pseudomonas aeruginosa enzyme | inhibition, % at 5.6 µM | metallo-beta-lactamase IMP-1 (Pseudomonas aeruginosa) | hit rate 0.45% among 290,000 | purified IMP-1, nitrocefin hydrolysis, epi-absorbance fluorescence;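 active means inhibition above the mean plus 3 SD of all compounds in the same screening run, cut at about 4.5% in these data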;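 further: 0% = IMP-1 with DMSO and 100% = DMSO wells lacking enzyme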
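System: Purified IMP-1 | Read-out basis: Percent enzyme inhibition | Controls: IMP-1 with DMSO as 0%, enzyme-free DMSO as 100% | Replicates: One well per compound | Doses: 5.6 µM nominal single concentration | Detection: Epi-absorbance fluorescence, 480 nm excitation, 530 nm emission | Incubation: 25 °C, 15 min preincubation, 25 min reaction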
MEKK2 mut-MEK5: MEK5 binding signal on mutant MEKK2 PB1, primary screen, biochemical, multiplex bead flow cytometry, Alexa488-MEK5; Alexa488-MEK5 binding to MEKK2 mutant; percent response, % at 10 µM; hit rate 0.35% among 290,000; AID 1530, 2009; in the data active means percent response above about 24%, passing the limit was not always enough
MEKK3 PB1 HTS: modulators of MEKK3-MEK5 PB1 binding, primary screen, biochemical, wildtype MEKK3, multiplex bead flow cytometry, Alexa488-MEK5; Mitogen-activated protein kinase kinase kinase 3 (Homo sapiens), Q99759; bead-based flow cytometry, Alexa488-MEK5 binding to MEKK3; actives lie on both sides; 0 = blocked by unlabeled MEK5, 100 = vehicle; binding response (% of control), % at 10 µM; hit rate 1.4% among 290,000;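 active means binding response more than 3 SD above or below the average of its plate-row segment, actives on both sides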;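 further: Alexa488 bead fluorescence after subtracting the streptavidin-only scavenger bead signal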
Target sequence (Q99759 whole entry, looked up): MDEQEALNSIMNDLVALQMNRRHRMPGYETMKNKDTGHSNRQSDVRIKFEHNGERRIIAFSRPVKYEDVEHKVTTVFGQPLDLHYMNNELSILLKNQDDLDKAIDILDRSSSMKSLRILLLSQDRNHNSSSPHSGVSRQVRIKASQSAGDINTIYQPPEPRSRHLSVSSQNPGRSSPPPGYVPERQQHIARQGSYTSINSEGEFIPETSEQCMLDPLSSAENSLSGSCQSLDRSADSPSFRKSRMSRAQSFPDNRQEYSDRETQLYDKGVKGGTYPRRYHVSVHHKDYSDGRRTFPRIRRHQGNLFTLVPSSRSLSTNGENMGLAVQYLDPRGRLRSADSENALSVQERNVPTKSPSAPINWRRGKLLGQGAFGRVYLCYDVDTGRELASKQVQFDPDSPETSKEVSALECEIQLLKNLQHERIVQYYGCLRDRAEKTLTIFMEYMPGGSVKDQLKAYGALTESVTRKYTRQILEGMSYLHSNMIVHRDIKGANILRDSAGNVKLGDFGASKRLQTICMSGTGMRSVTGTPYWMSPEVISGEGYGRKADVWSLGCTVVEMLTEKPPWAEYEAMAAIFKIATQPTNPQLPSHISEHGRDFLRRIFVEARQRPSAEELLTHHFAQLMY
MEKK2wt confirm: modulators of MEK5 binding to wildtype MEKK2, confirmation, biochemical, single concentration, multiplex bead flow cytometry | Alexa488-MEK5 binding to MEKK2 WT; actives lie on both sides | hit rate 2.4% among 5,900 | shares compounds with MEKK3 PB1 HTS | binding response (% of control), % at 10 µM; in the data active means binding response below about 16% or above about 210%; inactive means in between
MEKK2mut-MEK5: mutant MEKK2 PB1-MEK5 binding signal retest – biochemical, single concentration, multiplex bead flow cytometry, confirmation; shares compounds with MEKK3 PB1 HTS; Alexa488-MEK5 binding to MEKK2 mutant; percent response, % at 10 µM; hit rate 2% among 5,900; AID 1893, 2009; in the data active means percent response mostly above about 71%, no sharp cut-off; inactive means mostly below about 38%;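 further: higher means compound restores mutant binding toward wildtype level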
MEKK3-MEK5 inh: MEKK3 wild-type PB1 binding to MEK5, inhibitors, confirmation, biochemical, bead multiplex flow cytometry, single concentration, wildtype; shares compounds with MEKK3 PB1 HTS; Alexa488-MEK5 binding to MEKK3; hits give low values; binding response (% of control), % at 10 µM; hit rate 1.8% among 5,900; AID 1894, 2009;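 active means binding response below 72% of control, or above a set upper limit, though filed actives all read lower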;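 further: 100% = DMSO only wells and 0% = binding blocked by excess unlabeled MEK5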
The depositor's hits bear a star; · = no result given; [ ] = dose if it differs, or a comment.

SMILES | MEKK2wt PB1 HTS | VIM-2 inhibitor | IMP-1 inhibitor | MEKK2 mut-MEK5 | MEKK3 PB1 HTS | MEKK2wt confirm | MEKK2mut-MEK5 | MEKK3-MEK5 inh
COc1ccc(-c2cc(-n3c(C(F)(F)F)nc4ccccc43)n(CCC#N)n2)cc1 | 86 | 0 | -4 | -7 | 82*[inhibitor] | 98 | -10 | 100
O=C(COc1ccc(Cl)cc1)N(Cc1cccs1)C1CCS(=O)(=O)C1 (configuration not stated) | 103 | -2 | -2 | 0 | 101 | · | · | ·
CCCCCn1c(=O)[nH]c2cc(C(=O)N3CCN(c4ccc(C(C)=O)cc4)CC3)ccc2c1=O | 95 | -4 | -1 | -6 | 98 | · | · | ·
COc1cc(NC(=O)C2CCCO2)c(OC)cc1Cl (configuration not stated) | 103 | -4 | -4 | 0 | 82*[inhibitor] | 103 | 0 | 103
CC(=O)Nc1nc(NC(=O)/C=C/c2ccccc2)n(-c2ccccc2)n1 | 105 | -4 | -5 | 2 | 140* | 104 | -3 | 104
Cc1cc(NC(=O)CCC(=O)N(c2ccccc2)C(C(=O)NC2CCCC2)c2ccccc2)no1 (configuration not stated) | 101 | -3 | -2 | 27* | 113 | 100 | 1 | 104
CSc1nc2ccccc2n1Cc1cccc([N+](=O)[O-])c1 | 108 | -1 | -4 | 1 | 152* | 100 | -5 | 103
COc1cccc(C2C(C(=O)OC(C)C)=C(C)N=c3s/c(=C\c4ccc(C(=O)O)cc4)c(=O)n32)c1 (configuration not stated) | 98 | 0 | -4 | -5 | 99 | · | · | ·
O=C(COC(=O)c1n[nH]c(=O)c2ccccc12)c1ccc(Cl)cc1 | · | -2 | -2 | · | · | · | · | ·
COc1ccc(-c2nc(SCC(=O)Nc3cc(C)on3)n[nH]2)cc1 | 101 | -4 | -5 | -11 | 103 | · | · | ·
CC(C)CCOP(=O)(c1ccccc1)c1ccccc1 | 104 | -2 | -1 | -1 | 112 | · | · | ·
COC(=O)C1=C(C)N(Cc2ccccc2)C(=NCc2ccccc2)N[C@H]1c1cccc(F)c1 | 137* | -2 | -6 | 35* | 109 | 132 | 27 | 106
CCN(CC)S(=O)(=O)c1cc(NC(=O)NCCCl)ccc1C | 101 | -4 | -5 | 2 | 102 | · | · | ·
CCN1CCN(C(=O)CN(Cc2ccccc2)S(C)(=O)=O)CC1 | 111 | -2 | -2 | 2 | 105 | · | · | ·
CCc1cc2c(cc3c(=O)n(CC(=O)N4CCN(c5ccccn5)CC4)nc(CC)n32)s1 | 97 | -1 | 2 | 1 | 101 | · | · | ·
CC1=NN(c2ccccc2)C(=O)/C1=C/c1c(O)n(-c2ccc(F)c(Cl)c2)[nH]c1=O | 116 | -3 | -3 | 14 | 103 | · | · | ·
CC(=O)c1ccc(Nc2cc(C)nc3c(C)cccc23)cc1 | 108 | 2 | -2 | -2 | 114 | · | · | ·
COc1ccc(NC(=O)NCCCN2CCC(Cc3ccccc3)CC2)cc1 | 96 | 0 | 0 | -6 | 90 | · | · | ·
Cc1ccc(C)c(N2CCN(c3cnn(-c4nc5ccccc5s4)c(=O)c3Cl)CC2)c1 | 107 | -1 | -2 | 1 | 143* | 109 | 12 | 108
O=[N+]([O-])c1ccc(-n2nnnc2-c2ccccc2)cc1 | 93 | -3 | -2 | -6 | 101 | · | · | ·
